Laboratory results as given in EPA's CvTdb concentration-time database.
Values joined by “and” are separate entries in the source; they are usually repeats but may differ in a detail not shown here. Equal entries are not always repeated.

Tests used:
Rat [1] = assay: concentration in plasma after dosing; conditions: 10 min; dosed: Gemfibrozil; 50 mg/kg; oral; Male; Sprague-Dawley
Rat [2] = assay: concentration in brain after dosing; conditions: 1 h; dosed: Fluorotelomer alcohol 8+2; 24 mg/kg; oral; Male; Harlan Sprague Dawley
Rat [3] = assay: concentration in kidney after dosing; conditions: 0.5 h; dosed: Fluorotelomer alcohol 8+2; 80 mg/kg; oral; Female; Harlan Sprague Dawley
Rat [4] = assay: concentration in plasma after dosing; conditions: dosed: Fluorotelomer alcohol 8+2, 12 mg/kg, oral, Male, Harlan Sprague Dawley
human [5] = assay: concentration in expired air after dosing; conditions: dosed: trichloroethylene, 100 ppm, inhalation, duration: 4 hr, person
In short: (§1)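 Data points giving concentration or amount against time came from published in vivo toxicokinetic studies and from two structured collections. PubMed searching, classifier screening and manual review located the studies. Most points were digitised from plot screenshots using WebPlotDigitizer, the rest were copied from tables, and all keep their reported units.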

human [6] = assay: concentration in expired air after dosing; conditions: dosed: trichloroethylene, 100 ppm, inhalation, duration: 4 hr, person; remark: listed apart in the source
In short: as §1

human [7] = assay: concentration in blood after dosing; negative times count back from the end of exposure; conditions: dosed: trichloroethylene, 100 ppm, inhalation, person
In short: as §1

Rat [8] = assay: concentration in liver after dosing; conditions: 6 h; dosed: Perfluorooctane Sulfonate; 2 mg/kg; oral; Female; Harlan Sprague Dawley
Rat [9] = assay: concentration in liver after dosing; conditions: 3360 h; dosed: Perfluorooctane Sulfonate; 20 mg/kg; oral; Male; Harlan Sprague Dawley
Rat [10] = assay: concentration in brain after dosing; conditions: 864 h; dosed: Perfluorooctane Sulfonate; 20 mg/kg; oral; Female; F344
Rat [11] = assay: concentration in brain after dosing; conditions: 24 h; dosed: Perfluorooctane Sulfonate; 20 mg/kg; oral; Female; F344
Rat [12] = assay: concentration in liver after dosing; conditions: 3360 h; dosed: Perfluorooctane Sulfonate; 20 mg/kg; oral; Male; Harlan Sprague Dawley; remark: listed apart in the source
Rat [13] = assay: concentration in kidney after dosing; conditions: 1848 h; dosed: Perfluorooctane Sulfonate; 2 mg/kg; oral; Female; Harlan Sprague Dawley
Rat [14] = assay: concentration in kidney after dosing; conditions: 24 h; dosed: Perfluorooctane Sulfonate; 2 mg/kg; oral; Female; Harlan Sprague Dawley
Rat [15] = assay: concentration in kidney after dosing; conditions: 6 h; dosed: Perfluorooctane Sulfonate; 20 mg/kg; oral; Male; Harlan Sprague Dawley
Rat [16] = assay: concentration in kidney after dosing; conditions: 1848 h; dosed: Perfluorooctane Sulfonate; 2 mg/kg; oral; Female; Harlan Sprague Dawley; remark: listed apart in the source
Rat [17] = assay: concentration in kidney after dosing; conditions: 864 h; dosed: Perfluorooctane Sulfonate; 20 mg/kg; oral; Female; F344
Rat [18] = assay: concentration in kidney after dosing; conditions: 3360 h; dosed: Perfluorooctane Sulfonate; 2 mg/kg; oral; Female; Harlan Sprague Dawley
Rat [19] = assay: concentration in brain after dosing; conditions: 0.5 h; dosed: 2-Methyltetrahydrofuran; 40 mg/kg; iv; Female; Harlan Sprague Dawley
Rat [20] = assay: concentration in brain after dosing; conditions: 0.2 h; dosed: 2-Methyltetrahydrofuran; 40 mg/kg; iv; Male; Harlan Sprague Dawley
Rat [21] = assay: concentration in brain after dosing; conditions: 0.5 h; dosed: 2-Methyltetrahydrofuran; 40 mg/kg; iv; Female; Harlan Sprague Dawley; remark: listed apart in the source
Rat [22] = assay: concentration in kidney after dosing; conditions: 6 h; dosed: Perfluorohexanoic Acid; 80 mg/kg; oral; Male; Harlan Sprague Dawley
Rat [23] = assay: concentration in kidney after dosing; conditions: 1 h; dosed: Perfluorohexanoic Acid; 80 mg/kg; oral; Male; Harlan Sprague Dawley
Rat [24] = assay: concentration in plasma after dosing; conditions: dosed: Perfluorohexanoic Acid, 40 mg/kg, oral, Male, Harlan Sprague Dawley
Rat [25] = assay: concentration in kidney after dosing; conditions: 6 h; dosed: Perfluorohexanoic Acid; 80 mg/kg; oral; Female; Harlan Sprague Dawley
Rat [26] = assay: concentration in kidney after dosing; conditions: 12 h; dosed: Perfluorohexanoic Acid; 80 mg/kg; oral; Male; Harlan Sprague Dawley
Rat [27] = assay: concentration in kidney after dosing; conditions: 3 h; dosed: Perfluorohexanoic Acid; 80 mg/kg; oral; Female; Harlan Sprague Dawley
Rat [28] = assay: concentration in plasma after dosing; conditions: dosed: Perfluorohexanoic Acid, 40 mg/kg, oral, Male, Harlan Sprague Dawley; remark: listed apart in the source

Cc1ccc(C)c(OCCCC(C)(C)C(=O)O)c1 [Gemfibrozil]
Conditions	concentration in plasma [ng/mL]
Rat [1]	76500

O=C(O)CCC(F)(F)C(F)(F)C(F)(F)C(F)(F)C(F)(F)C(F)(F)C(F)(F)F [Fluorotelomer acid 7+3]
Conditions	concentration in brain [ng/g]	concentration in kidney [ng/g]
Rat [2]	128	–
Rat [3]	–	357

Rat [4]
Conditions	concentration in plasma [ng/mL]
1 h	650
24 h	210

ClC=C(Cl)Cl [trichloroethylene]
concentration in expired air
Conditions	human [5]	human [6]
0.1172 h	–	7.17 ppm
0.1972 h	–	5.83 ppm
0.2505 h	6.43 ppm	–
0.3304 h	–	5.7 ppm
0.4637 h	–	4.83 ppm
0.4903 h	4.4 ppm	–
0.9967 h	–	2.59 ppm
1.01 h	2.66 ppm	–
2.009 h	1.42 ppm	1.89 ppm
4.008 h	1.29 ppm	–
4.021 h	–	1.39 ppm
5.993 h	1.15 ppm	1.35 ppm
8.005 h	0.514 ppm	–
8.019 h	–	1.01 ppm
10.04 h	0.377 ppm	1.08 ppm
11.99 h	0.34 ppm	–
12.02 h	–	0.874 ppm
13.99 h	0.738 ppm	–
38 s	–	21.7 ppm
86 s	24.7 ppm	–
230 s	–	14.3 ppm and 10.8 ppm

human [7]
Conditions	concentration in blood [ng/mL]
0 h, duration: 6 hr	1310
0.2145 h, duration: 4 hr	2070
0.2337 h, duration: 4 hr	1290
0.4864 h, duration: 4 hr	1450
0.9849 h, duration: 4 hr	714
0.9924 h, duration: 4 hr	513
1.967 h, duration: 4 hr	333
1.979 h, duration: 4 hr	268
3.961 h, duration: 4 hr	170
18 h, duration: 6 hr	1100
22 s, duration: 4 hr	1870
24 h, duration: 6 hr	562
29.5 min, duration: 4 hr	851
42 h, duration: 6 hr	1490
48 h, duration: 6 hr	1230
66 h, duration: 6 hr	2060
72 h, duration: 6 hr	1320
90 h, duration: 6 hr	1660
96 h, duration: 6 hr	1370
160 h, duration: 6 hr	921

concentration in blood [ng/mL], human [7], during exposure
Conditions	-6 h	-3.502 h	-3.499 h	-3.014 h	-3.003 h	-2.006 h	-1.997 h	-1.011 h	-1.009 h
duration: 4 hr	–	1670	881	1250	2120	2530	1520	1690	2830
duration: 6 hr	11.9	–	–	–	–	–	–	–	–

O=S(=O)([O-])C(F)(F)C(F)(F)C(F)(F)C(F)(F)C(F)(F)C(F)(F)C(F)(F)C(F)(F)F [Perfluorooctane Sulfonate]
Conditions	concentration in brain [ng/g]	concentration in kidney [ng/g]	concentration in liver [ng/g]
Rat [8]	–	–	25400
Rat [9]	–	–	29800
Rat [10]	2730	–	–
Rat [11]	7400	–	–
Rat [12]	–	–	8480
Rat [13]	–	980	–
Rat [14]	–	9700	–
Rat [15]	–	72300	–
Rat [16]	–	2450	–
Rat [17]	–	35600	–
Rat [18]	–	1110	–

CC1CCCO1 (stereo unspecified) [2-Methyltetrahydrofuran]
Conditions	concentration in brain [ng/mL]
Rat [19]	12700
Rat [20]	26500
Rat [21]	13800

O=C(O)C(F)(F)C(F)(F)C(F)(F)C(F)(F)C(F)(F)F [Perfluorohexanoic Acid]
Conditions	concentration in kidney [ng/g]
Rat [22]	10600
Rat [23]	86000
Rat [25]	9420
Rat [26]	1990
Rat [27]	38000

concentration in plasma [ng/mL]
Conditions	0.75 h	1 h	12 h	24 h
Rat [24]	78200	–	5210	–
Rat [28]	–	51400	–	2400
